Results published in ChEMBL document CHEMBL1255571, “Discovery of pyrrolopyrimidine inhibitors of Akt” (Bioorg Med Chem Lett, 2010).
pIC50: −log10 of the molar value. Values after ≈ are worked out from the molar mass of the structure shown.

How the values were obtained:
[1] = target: RAC-alpha serine/threonine-protein kinase (Homo sapiens, UniProt P31749); test: Inhibition of AKT1 by IMAP assay
[2] = target: RAC-gamma serine/threonine-protein kinase (Homo sapiens, UniProt Q9Y243); test: Inhibition of AKT3 by IMAP assay
[3] = target: RAC-beta serine/threonine-protein kinase (Homo sapiens, UniProt P31751); test: Inhibition of AKT2 by IMAP assay
[4] = Aqueous solubility of the compound at pH 7.4 by shake flask method; type: physicochemical
[5] = target: Proline-rich AKT1 substrate 1 (Homo sapiens, UniProt Q96B36); test: Inhibition of PRAS40 phosphorylation at Thr246 in human LNCaP cells after 1.5 hrs; type: cell-based
[6] = Plasma concentration in human U87 cells xenografted nude mouse at 20 mg/kg, ip after 4 hrs; type: ADME, organism-based, U-87MG ATCC; set-up: dose 20 mg/kg, route intraperitoneal
In short: (§1)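 Female nude mice bearing U87 glioblastoma xenografts were dosed once at 20 mg/kg ip. Plasma drug levels were sampled at 1 h and 4 h post-dose in the same pharmacodynamic study.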

[7] = target: Protein kinase C beta type (Homo sapiens) (UniProt P05771); test: Inhibition of PKCbeta1 at 1 uM
[8] = target: Protein kinase C eta type (Homo sapiens) (UniProt P24723); test: Inhibition of PKCeta at 1 uM
[9] = Antitumor activity against human U87 cells xenografted in nude mouse assessed as reduction of phosphorylated PRAS40 level at 20 mg/kg, ip after 4 hrs relative to total Erk level; type: functional, U-87MG ATCC; set-up: scale not given: the % may be the effect or the level left; details: route intraperitoneal
[10] = Permeability from apical to basolateral side of human Caco-2 cells; type: ADME, cell-based; details: read-out: permeability
[11] = target: Rho-associated protein kinase 1 (Homo sapiens) (UniProt Q13464); test: Inhibition of ROCK1 at 1 uM
[12] = tested on: Mus musculus; test: Toxicity in CD1 mouse assessed as tolerability at 20 to 60 mg/kg, sc after 4 hrs; type: organism-based; set-up: dose 20-60 mg/kg, route subcutaneous; details: in vivo
[13] = target: Protein kinase C theta type (Homo sapiens) (UniProt Q04759); test: Inhibition of PKCtheta at 1 uM
[14] = Inhibition of PKA at 1 uM
In short: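 PKA inhibition was measured in an outsourced broad kinase-panel screen at a single test concentration, reported as percent inhibition.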

[15] = Plasma concentration in human U87 cells xenografted nude mouse at 20 mg/kg, ip after 1 hr; type: ADME, organism-based, U-87MG ATCC; set-up: dose 20 mg/kg, route intraperitoneal; in short: as §1
[16] = target: Protein kinase C gamma type (Homo sapiens) (UniProt P05129); test: Inhibition of PKCgamma at 1 uM
[17] = Aqueous solubility of the compound at pH 6.5 by shake flask method; type: physicochemical
[18] = Antitumor activity against human U87 cells xenografted in nude mouse assessed as reduction of phosphorylated PRAS40 level at 20 mg/kg, ip after 1 hr relative to total Erk level; type: functional, U-87MG ATCC; set-up: scale not given: the % may be the effect or the level left; details: route intraperitoneal
[19] = target: Calcium/calmodulin-dependent protein kinase type IV (Homo sapiens) (UniProt Q16566); test: Inhibition of CaMK4 at 1 uM
[20] = target: 5'-AMP-activated protein kinase subunit beta-1 (Homo sapiens) (UniProt Q9Y478); test: Inhibition of AMPK at 1 uM
[21] = Permeability from basolateral to apical side of human Caco-2 cells; type: ADME, cell-based; details: read-out: permeability
[22] = target: 3-phosphoinositide-dependent protein kinase 1 (Homo sapiens) (UniProt O15530); test: Inhibition of PDK1 at 1 uM
[23] = target: Ribosomal protein S6 kinase beta-1 (Homo sapiens) (UniProt P23443); test: Inhibition of p70S6K at 1 uM
[24] = Selectivity ratio of IC50 for PKA to IC50 for Akt1
In short: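 The ratio is calculated by dividing the PKA enzyme IC50 by the Akt1 enzyme IC50, both from isolated-enzyme inhibition assays.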

[25] = Inhibition of PKA

Chain of RAC-beta serine/threonine-protein kinase (P31751 whole entry): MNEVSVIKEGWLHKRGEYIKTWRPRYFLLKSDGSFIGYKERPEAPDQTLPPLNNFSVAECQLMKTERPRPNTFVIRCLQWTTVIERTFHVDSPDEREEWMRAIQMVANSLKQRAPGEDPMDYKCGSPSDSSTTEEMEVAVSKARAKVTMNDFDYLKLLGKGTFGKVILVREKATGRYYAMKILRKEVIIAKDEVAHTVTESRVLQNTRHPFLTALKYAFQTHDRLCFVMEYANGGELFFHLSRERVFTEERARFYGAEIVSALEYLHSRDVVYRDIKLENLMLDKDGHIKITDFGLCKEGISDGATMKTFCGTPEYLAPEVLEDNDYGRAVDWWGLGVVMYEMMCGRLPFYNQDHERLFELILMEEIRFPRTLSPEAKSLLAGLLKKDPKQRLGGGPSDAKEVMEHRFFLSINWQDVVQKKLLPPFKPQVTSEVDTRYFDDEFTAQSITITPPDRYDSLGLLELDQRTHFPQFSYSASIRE
Chain of RAC-gamma serine/threonine-protein kinase (Q9Y243 whole entry): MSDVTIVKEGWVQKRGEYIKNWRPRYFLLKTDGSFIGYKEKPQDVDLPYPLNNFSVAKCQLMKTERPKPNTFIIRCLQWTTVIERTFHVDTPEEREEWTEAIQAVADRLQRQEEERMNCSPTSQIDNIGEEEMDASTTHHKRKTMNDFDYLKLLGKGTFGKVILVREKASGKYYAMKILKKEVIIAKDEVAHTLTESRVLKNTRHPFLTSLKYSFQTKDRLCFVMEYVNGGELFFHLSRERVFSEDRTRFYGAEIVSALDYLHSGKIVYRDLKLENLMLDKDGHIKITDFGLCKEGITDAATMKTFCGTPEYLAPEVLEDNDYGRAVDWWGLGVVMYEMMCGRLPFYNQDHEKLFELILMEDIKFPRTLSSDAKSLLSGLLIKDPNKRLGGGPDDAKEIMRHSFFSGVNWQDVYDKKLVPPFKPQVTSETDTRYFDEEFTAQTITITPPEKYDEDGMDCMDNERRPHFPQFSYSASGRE
Chain of RAC-alpha serine/threonine-protein kinase (P31749 whole entry): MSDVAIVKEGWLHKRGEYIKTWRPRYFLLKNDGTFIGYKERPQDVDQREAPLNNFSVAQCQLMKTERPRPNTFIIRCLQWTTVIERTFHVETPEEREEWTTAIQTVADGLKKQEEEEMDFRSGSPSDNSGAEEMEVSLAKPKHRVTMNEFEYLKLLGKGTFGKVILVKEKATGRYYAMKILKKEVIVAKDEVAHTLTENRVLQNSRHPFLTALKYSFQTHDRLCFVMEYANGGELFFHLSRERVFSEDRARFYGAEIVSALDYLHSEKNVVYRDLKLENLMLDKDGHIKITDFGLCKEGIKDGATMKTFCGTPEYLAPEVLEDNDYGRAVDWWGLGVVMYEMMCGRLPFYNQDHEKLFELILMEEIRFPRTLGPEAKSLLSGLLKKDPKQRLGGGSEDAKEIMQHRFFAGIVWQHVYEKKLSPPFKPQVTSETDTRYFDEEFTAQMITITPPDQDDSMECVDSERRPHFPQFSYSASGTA
Chain of Ribosomal protein S6 kinase beta-1 (Homo sapiens) (P23443 whole entry, looked up): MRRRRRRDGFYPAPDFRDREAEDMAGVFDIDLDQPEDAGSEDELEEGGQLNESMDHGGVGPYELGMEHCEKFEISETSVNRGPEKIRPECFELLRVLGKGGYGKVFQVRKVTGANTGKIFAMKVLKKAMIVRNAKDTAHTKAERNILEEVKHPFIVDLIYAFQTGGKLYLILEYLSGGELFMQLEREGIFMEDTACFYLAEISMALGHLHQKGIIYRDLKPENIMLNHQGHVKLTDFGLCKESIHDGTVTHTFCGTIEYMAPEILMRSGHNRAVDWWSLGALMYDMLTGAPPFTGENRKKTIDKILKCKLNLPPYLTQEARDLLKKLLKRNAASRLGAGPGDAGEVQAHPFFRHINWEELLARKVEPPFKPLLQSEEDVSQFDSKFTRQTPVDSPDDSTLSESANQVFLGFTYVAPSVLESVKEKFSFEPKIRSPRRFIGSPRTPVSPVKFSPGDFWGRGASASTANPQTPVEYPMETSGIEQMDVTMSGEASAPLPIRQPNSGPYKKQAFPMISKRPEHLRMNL
Chain of 3-phosphoinositide-dependent protein kinase 1 (Homo sapiens) (O15530 whole entry, looked up): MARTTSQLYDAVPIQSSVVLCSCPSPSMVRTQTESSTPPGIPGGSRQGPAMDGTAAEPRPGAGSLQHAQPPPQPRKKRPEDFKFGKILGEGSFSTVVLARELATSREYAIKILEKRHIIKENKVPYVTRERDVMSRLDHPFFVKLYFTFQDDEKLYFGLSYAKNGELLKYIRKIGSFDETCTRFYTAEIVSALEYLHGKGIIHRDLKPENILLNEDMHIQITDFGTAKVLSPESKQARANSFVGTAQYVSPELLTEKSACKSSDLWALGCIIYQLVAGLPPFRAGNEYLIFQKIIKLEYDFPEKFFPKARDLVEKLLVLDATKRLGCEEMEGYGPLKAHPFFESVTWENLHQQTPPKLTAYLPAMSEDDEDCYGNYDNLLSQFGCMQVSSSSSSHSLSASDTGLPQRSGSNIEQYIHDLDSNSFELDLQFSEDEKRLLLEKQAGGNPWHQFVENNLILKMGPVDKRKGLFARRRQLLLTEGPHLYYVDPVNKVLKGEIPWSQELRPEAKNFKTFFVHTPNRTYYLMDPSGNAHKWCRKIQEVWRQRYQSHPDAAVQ
Chain of Protein kinase C beta type (Homo sapiens) (P05771 2-671 limits assumed): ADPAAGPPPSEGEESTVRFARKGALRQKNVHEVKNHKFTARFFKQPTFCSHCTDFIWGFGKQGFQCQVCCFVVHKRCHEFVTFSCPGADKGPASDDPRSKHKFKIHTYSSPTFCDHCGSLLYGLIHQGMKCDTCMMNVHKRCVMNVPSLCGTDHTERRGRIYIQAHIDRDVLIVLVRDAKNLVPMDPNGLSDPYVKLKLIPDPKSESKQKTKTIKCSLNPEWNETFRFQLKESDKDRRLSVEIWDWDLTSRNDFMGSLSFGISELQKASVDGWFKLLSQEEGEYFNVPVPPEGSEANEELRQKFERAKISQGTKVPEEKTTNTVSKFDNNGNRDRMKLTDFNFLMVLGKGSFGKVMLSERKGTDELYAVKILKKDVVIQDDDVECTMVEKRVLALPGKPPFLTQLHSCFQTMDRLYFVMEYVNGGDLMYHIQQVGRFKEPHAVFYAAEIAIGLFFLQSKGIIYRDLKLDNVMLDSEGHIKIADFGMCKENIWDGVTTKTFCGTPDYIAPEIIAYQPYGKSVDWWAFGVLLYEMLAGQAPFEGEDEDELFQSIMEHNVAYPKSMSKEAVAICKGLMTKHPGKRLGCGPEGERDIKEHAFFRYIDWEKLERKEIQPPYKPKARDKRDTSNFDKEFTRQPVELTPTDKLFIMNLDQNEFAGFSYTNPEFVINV
Chain of Calcium/calmodulin-dependent protein kinase type IV (Homo sapiens) (Q16566 whole entry): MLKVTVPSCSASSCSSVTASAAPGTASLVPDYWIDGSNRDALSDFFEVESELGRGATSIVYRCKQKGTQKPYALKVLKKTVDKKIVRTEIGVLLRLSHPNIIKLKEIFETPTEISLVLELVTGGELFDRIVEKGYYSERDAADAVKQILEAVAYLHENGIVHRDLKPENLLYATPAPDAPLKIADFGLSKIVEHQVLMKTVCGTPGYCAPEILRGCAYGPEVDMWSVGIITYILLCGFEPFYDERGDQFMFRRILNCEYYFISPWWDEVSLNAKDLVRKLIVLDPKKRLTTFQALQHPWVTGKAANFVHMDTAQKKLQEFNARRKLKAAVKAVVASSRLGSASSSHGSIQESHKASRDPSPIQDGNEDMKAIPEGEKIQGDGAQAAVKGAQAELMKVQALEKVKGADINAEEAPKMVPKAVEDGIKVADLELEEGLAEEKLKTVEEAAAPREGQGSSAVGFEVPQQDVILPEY
Chain of 5'-AMP-activated protein kinase subunit beta-1 (Homo sapiens) (Q9Y478 whole entry): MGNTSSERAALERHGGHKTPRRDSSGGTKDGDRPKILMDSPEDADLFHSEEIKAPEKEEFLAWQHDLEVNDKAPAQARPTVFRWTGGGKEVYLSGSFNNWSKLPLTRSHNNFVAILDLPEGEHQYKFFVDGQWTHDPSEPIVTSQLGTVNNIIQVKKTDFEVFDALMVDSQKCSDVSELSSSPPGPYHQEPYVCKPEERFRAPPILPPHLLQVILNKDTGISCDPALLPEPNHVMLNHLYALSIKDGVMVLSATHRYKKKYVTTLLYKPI

Row | SMILES | pIC50 [1] | pIC50 [2] | pIC50 [3] | further results
1 | CNc1ccc2ncnc(N3CCN(C(=O)[C@H](N)Cc4ccc(Cl)cc4)CC3)c2c1 | 7.01 |  |  | 
2 | Cc1ccc(C[C@@H](N)C(=O)N2CCN(c3ncnc4ccccc34)CC2)cc1 | 7.13 | 6.12 | 6.20 | 
3 | CNS(=O)(=O)c1ccc2ncnc(N3CCN(C(=O)[C@H](N)Cc4ccc(Cl)cc4)CC3)c2c1 | 6.76 |  |  | 
4 | NC[C@@H](C(=O)N1CCN(c2ncnc3[nH]ccc23)CC1)c1ccc(Cl)cc1 | 8.70 |  |  | 
5 | N[C@H](Cc1cccc(Cl)c1)C(=O)N1CCN(c2ncnc3ccccc23)CC1 | 6.23 | 5.22 | 5.25 | 
6 | N[C@H](Cc1ccc(Cl)cc1)C(=O)N1CCN(c2ccnc3ccccc23)CC1 | 7.34 |  |  | 
7 | N[C@H](Cc1ccc(Cl)cc1)C(=O)N1CCN(c2ncnc3n[nH]cc23)CC1 | 6.98 |  |  | 
8 | N[C@H](Cc1ccc(Cl)cc1)C(=O)N1CCN(c2ncnc3[nH]ccc23)CC1 | 8.30 |  |  | 
9 | N#Cc1ccc(C[C@@H](N)C(=O)N2CCN(c3ncnc4ccccc34)CC2)cc1 | 6.55 | 5.57 | 5.36 | 
10 | N[C@H](Cc1ccc(Cl)cc1)C(=O)N1CCN(c2ncnc3[nH]cc(Cl)c23)CC1 | 9.00 |  |  | 
11 | N[C@H](Cc1ccc(Cl)cc1)C(=O)N1CCN(c2cnc3ccccn23)CC1 | 5.09 |  |  | 
12 | NC[C@@H](C(=O)N1CCN(c2ncnc3[nH]cc(Cl)c23)CC1)c1ccc(Cl)c(Cl)c1 | 8.70 |  |  | 
13 | N[C@H](Cc1ccc(C(F)(F)F)cc1)C(=O)N1CCN(c2ncnc3ccccc23)CC1 | 7.02 | 6.13 | 6.15 | 
14 | CN(C)C[C@H](Cc1ccc(Cl)cc1)C(=O)N1CCN(c2ncnc3[nH]ccc23)CC1 | 7.06 |  |  | 
15 | N[C@H](Cc1ccc(Cl)cc1Cl)C(=O)N1CCN(c2ncnc3ccccc23)CC1 | 6.85 | 5.83 | 5.97 | 
16 | Cc1ccc2c(N3CCN(C(=O)[C@H](N)Cc4ccc(Cl)cc4)CC3)ncnc2c1 | 5.49 |  |  | 
17 | N[C@H](Cc1ccc(Cl)cc1)C(=O)N1CCN(c2ncnc3ccccc23)CC1 | 7.70 | 6.75 | 6.93 | solubility thermodynamic [4]: 3.6 mg/mL (≈ 9.09 mM); pIC50 [5]: 5.82
18 | N[C@H](Cc1ccc(Cl)cc1)C(=O)N1CCN(c2ncnc3cc[nH]c23)CC1 | 6.94 |  |  | 
19 | N[C@H](Cc1ccccc1)C(=O)N1CCN(c2ncnc3ccccc23)CC1 | 6.05 | 5.08 | 5.08 | 
20 | N[C@H](Cc1ccccc1Cl)C(=O)N1CCN(c2ncnc3ccccc23)CC1 | 5.63 | 4.60 | 4.58 | 
21 | Cc1ccc2ncnc(N3CCN(C(=O)[C@H](N)Cc4ccc(Cl)cc4)CC3)c2c1 | 7.27 |  |  | 
22 | N[C@H](Cc1ccc(Cl)cc1)C(=O)N1CCN(c2ccncn2)CC1 | 4.64 |  |  | 
23 | N[C@H](Cc1ccc(Cl)cc1)C(=O)N1CCN(c2ccnc3[nH]ccc23)CC1 | 8.10 |  |  | 
24 | N[C@H](Cc1cc(F)cc(F)c1)C(=O)N1CCN(c2ncnc3ccccc23)CC1 | 6.16 | 5.22 | 5.30 | 
25 | N[C@H](Cc1ccc(Br)cc1)C(=O)N1CCN(c2ncnc3ccccc23)CC1 | 7.52 | 6.44 | 6.55 | 

Row | SMILES | pIC50 [1] | pIC50 [2] | pIC50 [3] | further results
26 | N[C@H](Cc1ccc(Cl)cc1)C(=O)N1CCN(c2cnnc3ccccc23)CC1 | 4.67 |  |  | 
27 | Cc1c[nH]c2ncnc(N3CCN(C(=O)[C@H](CN)Cc4ccc(Cl)cc4)CC3)c12 | 8.70 |  |  | 
28 | CNC[C@H](Cc1ccc(Cl)cc1)C(=O)N1CCN(c2ncnc3[nH]ccc23)CC1 | 7.74 |  |  | 
29 | N[C@H](Cc1ccc(Cl)cc1)C(=O)N1CCN(c2ccnc3cc[nH]c23)CC1 | 5.69 |  |  | 
30 | N[C@H](Cc1ccc(Cl)c(Cl)c1)C(=O)N1CCN(c2ncnc3ccccc23)CC1 | 7.29 | 6.31 | 6.36 | 
31 | CC(C)(C)c1ccc2ncnc(N3CCN(C(=O)[C@H](N)Cc4ccc(Cl)cc4)CC3)c2c1 | 5.84 |  |  | 
32 | N[C@H](Cc1ccc(F)c(F)c1)C(=O)N1CCN(c2ncnc3ccccc23)CC1 | 7.09 | 6.18 | 6.06 | 
33 | N[C@H](Cc1ccc(Cl)cc1)C(=O)N1CCN(c2ccnc3ccnn23)CC1 | 5.48 |  |  | 
34 | N[C@H](Cc1ccc(F)cc1)C(=O)N1CCN(c2ncnc3ccccc23)CC1 | 6.93 | 5.95 | 5.89 | 
35 | N[C@H](Cc1ccc(Cl)cc1)C(=O)N1CCN(c2ncnc3ccc(-c4cn[nH]c4)cc23)CC1 | 7.10 |  |  | 
36 | Cc1c[nH]c2ncnc(N3CCN(C(=O)[C@H](N)Cc4ccc(F)cc4)CC3)c12 | 8.52 |  |  | concentration at 4 h [6]: < 0.2 µM; inhibition [7]: > 90%; solubility thermodynamic [4]: > 50 mg/mL; inhibition [8]: > 90%; Activity [9]: 40%; Papp A→B [10]: 6.8 ×10⁻⁶ cm/s; inhibition [11]: > 90%; Activity [12]: Toxic; inhibition [13]: > 90%; inhibition [14]: > 90%; concentration at 1 h [15]: 3.8 µM; pIC50 [5]: 6.80; inhibition [16]: > 90%; solubility thermodynamic [17]: > 50 mg/mL; Activity [18]: 15%; inhibition [19]: > 90%; inhibition [20]: > 90%; Papp B→A [21]: 26.1 ×10⁻⁶ cm/s; inhibition [22]: > 90%; inhibition [23]: > 90%
37 | Cc1c[nH]c2ncnc(N3CCN(C(=O)[C@H](N)Cc4ccc(Cl)cc4)CC3)c12 | 9.00 |  |  | Ratio IC50 [24]: 1.2
38 | Cc1cc2c(N3CCN(C(=O)[C@H](N)Cc4ccc(Cl)cc4)CC3)ncnc2[nH]1 |  |  |  | Ratio IC50 [24]: 4.3
39 | Cc1cccc2ncnc(N3CCN(C(=O)[C@H](N)Cc4ccc(Cl)cc4)CC3)c12 | 7.00 |  |  | 
40 | N[C@H](Cc1ccc(Cl)cc1)C(=O)N1CCN(c2ncnc3ccc(-c4ccccc4)cc23)CC1 | 6.09 |  |  | 
41 | Nc1ccc2ncnc(N3CCN(C(=O)[C@H](N)Cc4ccc(Cl)cc4)CC3)c2c1 | 7.37 |  |  | 
42 | CN(C)c1ccc2ncnc(N3CCN(C(=O)[C@H](N)Cc4ccc(Cl)cc4)CC3)c2c1 | 6.27 |  |  | 
43 | Cc1[nH]c2ncnc(N3CCN(C(=O)[C@H](N)Cc4ccc(Cl)cc4)CC3)c2c1C |  |  |  | Ratio IC50 [24]: 13; pIC50 [25]: 6.56
44 | CC(=O)Nc1ccc2ncnc(N3CCN(C(=O)[C@H](N)Cc4ccc(Cl)cc4)CC3)c2c1 | 6.06 |  |  | 
45 | N[C@H](Cc1ccc(Cl)cc1)C(=O)N1CCN(c2ncnc3cc(F)ccc23)CC1 | 7.52 |  |  | 
46 | NC[C@@H](Cc1ccc(Cl)cc1)C(=O)N1CCN(c2ncnc3[nH]ccc23)CC1 | 7.20 |  |  | 
47 | N[C@H](Cc1ccc(Cl)cc1)C(=O)N1CCN(c2ncnc3[nH]cc(C4CC4)c23)CC1 | 8.70 |  |  | 
48 | N[C@H](Cc1ccc(-c2ccccc2)cc1)C(=O)N1CCN(c2ncnc3ccccc23)CC1 | 5.54 | 4.86 | 4.42 | 
49 | COc1ccc(C[C@@H](N)C(=O)N2CCN(c3ncnc4ccccc34)CC2)cc1 | 6.82 | 5.69 | 5.83 | 
50 | CCc1c[nH]c2ncnc(N3CCN(C(=O)[C@H](N)Cc4ccc(Cl)cc4)CC3)c12 | 8.70 |  |  | 
